Results taken from PMC9091492 (RSC Advances, 2018).

Assays:
Assay type in all cases: cell-based
[1] = MTT cytotoxic assay, A549; settings: human, A549 cells
How it was run: (§1)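 Cells grown in RPMI-1640 with 10% fetal bovine serum, 5% CO2, 37 °C. Seeded at 5 × 10^4 cells per mL, 24 h to form a monolayer, then medium replaced with fresh medium plus test compound at 50, 25, 12.5, 6.25, 3.125, 1.5625 μg mL−1. After 3 days, MTT 4 h, formazan in DMSO, OD 570 nm. Inhibition rate from OD versus control, IC50 calculated; three individual experiments, mean ± SD; adriamycin positive control.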

[2] = MTT cytotoxic assay, HepG2; settings: human, HepG2 cells
How it was run: as §1

[3] = MTT cytotoxic assay, HeLa; settings: human, HeLa cells
How it was run: as §1

`COc1cccc2c1C(=O)c1c(O)c3c(c(O)c1C2=O)C[C@@](O)(C(=O)CO)C[C@@H]3O[C@H]1C[C@H](N)[C@H](O)[C@H](C)O1` [Adriamycin, adriamycin] gave an IC50 at 3 days [1] of 0.68 ± 0.06 µM, an IC50 at 3 days [2] of 1.25 ± 0.04 µM and an IC50 at 3 days [3] of 0.48 ± 0.07 µM.
